# Assay results from ChEMBL document CHEMBL1145251, “Synthesis of thiosemicarbazone and 4-thiazolidinone derivatives and their in vitro anti-Toxoplasma gondii activity” (Bioorg Med Chem Lett, 2005).
# Experiments:
# Toxoplasma gondii [1] = assay: Mean number of intracellular parasites in vero cells was determined after treatment with compound (Untreated=732); format: functional
# Vero [2] = assay: Compound tested for percent reduction of vero cells infected with Toxoplasma gondii after 24 hr at 37 degree Centigrade (Untreated=85); format: functional, Chlorocebus sabaeus
# Toxoplasma gondii [3] = assay: Compound tested on intracellular parasites Toxoplasma gondii in vero cells after 24 h; format: functional, organism-based
# Procedure, shortened: (§1)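 Infected Vero cultures (tachyzoites, 1:10, 24 h at 37 °C beforehand) were exposed 24 h to compound over 0.01–30 mM, as a dilution series (0.1, 1, 10, 20, 30 mM) in triplicate per assay. Trypan blue exclusion was the read-out, and IC50 (mean ± SD) came from non-linear regression.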
# Vero [4] = assay: Compound tested for percent reduction of vero cells infected with Toxoplasma gondii after 24 h at 37 degree Celsius (Untreated=76); format: functional, Chlorocebus sabaeus
# Toxoplasma gondii [5] = assay: Mean number of intracellular parasites in vero cells was determined after treatment with compound (Untreated=768); format: functional
# Vero [6] = assay: Compound tested on vero cells infected with Toxoplasma gondii after 24 h; format: functional, cell-based; conditions: Chlorocebus sabaeus; procedure, shortened: as §1
# Vero [7] = assay: Compound tested for percent reduction of vero cells infected with Toxoplasma gondii after 24 h at 37 degree Celsius (Untreated=86); format: functional, Chlorocebus sabaeus
# Toxoplasma gondii [8] = assay: Mean number of intracellular parasites in vero cells was determined after treatment with compound (Untreated=663); format: functional
# [9] = Mean number of intracellular parasites in vero cells was determined after treatment with compound (Untreated=852); format: functional, Toxoplasma gondii
# Toxoplasma gondii [10] = assay: Mean number of intracellular parasites in vero cells was determined after treatment with compound (Untreated=840); format: functional
# Vero [11] = assay: Compound tested for percent reduction of vero cells infected with Toxoplasma gondii after 24 hr at 37 degree Centigrade (Untreated=80); format: functional, Chlorocebus sabaeus
# Toxoplasma gondii [12] = assay: Mean number of intracellular parasites in vero cells was determined after treatment with compound (Untreated=642); format: functional
# Vero [13] = assay: Compound tested for percent of vero cells infected with Toxoplasma gondii after 24 hr at 37 degree Centigrade (Untreated=84)
# Vero [14] = assay: Compound tested for percent reduction of vero cells infected with Toxoplasma gondii after 24 hr at 37 degree Centigrade (Untreated=81); format: functional, Chlorocebus sabaeus
# Toxoplasma gondii [15] = assay: Mean number of intracellular parasites in vero cells was determined after treatment with compound (Untreated=783); format: functional
# Toxoplasma gondii [16] = assay: Mean number of intracellular parasites in vero cells was determined after treatment with compound (Untreated=726); format: functional
# Vero [17] = assay: Compound tested for percent reduction of vero cells infected with Toxoplasma gondii after 24 h at 37 degree Celsius (Untreated=87); format: functional, Chlorocebus sabaeus
# Toxoplasma gondii [18] = assay: Mean number of intracellular parasites in vero cells was determined after treatment with compound (Untreated=442); format: functional
# Vero [19] = assay: Compound tested for percent reduction of vero cells infected with Toxoplasma gondii after 24 h at 37 degree Celsius (Untreated=65); format: functional, Chlorocebus sabaeus
# Toxoplasma gondii [20] = assay: Mean number of intracellular parasites in vero cells was determined after treatment with compound (Untreated=698); format: functional
# Vero [21] = assay: Compound tested for percent reduction of vero cells infected with Toxoplasma gondii after 24 h at 37 degree Centigrade (Untreated=83); format: functional, Chlorocebus sabaeus
# Toxoplasma gondii [22] = assay: Mean number of intracellular parasites in vero cells was determined after treatment with compound (Untreated=687); format: functional
# Toxoplasma gondii [23] = assay: Mean number of intracellular parasites in vero cells was determined after treatment with compound (Untreated=628); format: functional
# Vero [24] = assay: Compound tested for percent reduction of vero cells infected with Toxoplasma gondii after 24 hr at 37 degree Centigrade (Untreated=72); format: functional, Chlorocebus sabaeus
# Toxoplasma gondii [25] = assay: Mean number of intracellular parasites in vero cells was determined after treatment with compound (Untreated=786); format: functional
# Toxoplasma gondii [26] = assay: Mean number of intracellular parasites in vero cells was determined after treatment with compound (Untreated=888); format: functional
# Toxoplasma gondii [27] = assay: Mean number of intracellular parasites in vero cells was determined after treatment with compound (Untreated=627); format: functional
# Vero [28] = assay: Compound tested for percent reduction of vero cells infected with Toxoplasma gondii after 24 h at 37 degree Centigrade (Untreated=89); format: functional, Chlorocebus sabaeus
# Toxoplasma gondii [29] = assay: Mean number of intracellular parasites in vero cells was determined after treatment with compound (Untreated=683); format: functional
# Toxoplasma gondii [30] = assay: Mean number of intracellular parasites in vero cells was determined after treatment with compound (Untreated=913); format: functional
compound,measurement,setting,value
CCN1C(=O)C(CC(=O)O)S/C1=N\N=C\c1cccc([N+](=O)[O-])c1 (centres undefined),Mean number of parasites,Toxoplasma gondii [1],3
same,Reduction,Vero [2],19%
N/C(S)=N/N=C/c1cccc([N+](=O)[O-])c1,IC50,Toxoplasma gondii [3],100 µM
same,Reduction,Vero [4],4%
same,Mean number of parasites,Toxoplasma gondii [5],3
same,IC50,Vero [6],2000 µM
CCN1C(=O)C(CC(=O)O)S/C1=N\N=C\c1ccccc1[N+](=O)[O-] (centres undefined),Reduction,Vero [7],14%
same,Mean number of parasites,Toxoplasma gondii [8],3
CC/N=C(/S)N/N=C/c1ccc([N+](=O)[O-])cc1,IC50,Toxoplasma gondii [3],500 µM
same,Reduction,Vero [7],17%
same,IC50,Vero [6],2500 µM
same,Mean number of parasites,[9],9
O=C(O)CC1SC(N/N=C/c2ccc([N+](=O)[O-])cc2)=NC1=O (centres undefined),IC50,Toxoplasma gondii [3],500 µM
same,Mean number of parasites,Toxoplasma gondii [1],4
same,Reduction,Vero [2],16%
same,IC50,Vero [6],2500 µM
O=C(O)CC1SC(N/N=C/c2cccc([N+](=O)[O-])c2)=NC1=O (centres undefined),IC50,Toxoplasma gondii [3],500 µM
same,Mean number of parasites,Toxoplasma gondii [10],4
same,IC50,Vero [6],2000 µM
same,Reduction,Vero [11],15%
CC/N=C(/S)N/N=C/c1cccc([N+](=O)[O-])c1,IC50,Toxoplasma gondii [3],80 µM
same,Reduction,Vero [4],7%
same,Mean number of parasites,Toxoplasma gondii [5],5
same,IC50,Vero [6],1000 µM
O=[N+]([O-])c1ccccc1/C=N/N=C(\S)Nc1ccccc1,IC50,Toxoplasma gondii [3],500 µM
same,Mean number of parasites,Toxoplasma gondii [12],3
same,Infected cells,Vero [13],7%
same,IC50,Vero [6],1000 µM
C/N=C(/S)N/N=C/c1ccccc1[N+](=O)[O-],IC50,Toxoplasma gondii [3],500 µM
same,Reduction,Vero [14],9%
same,IC50,Vero [6],2000 µM
same,Mean number of parasites,Toxoplasma gondii [15],2
CN1C(=O)C(CC(=O)O)S/C1=N\N=C\c1ccc([N+](=O)[O-])cc1 (centres undefined),Mean number of parasites,Toxoplasma gondii [16],2
same,Reduction,Vero [17],13%
O=[N+]([O-])c1cccc(/C=N/N=C(\S)Nc2ccccc2)c1,IC50,Toxoplasma gondii [3],80 µM
same,Mean number of parasites,Toxoplasma gondii [18],11
same,IC50,Vero [6],1000 µM
same,Reduction,Vero [19],7%
N/C(S)=N/N=C/c1ccc([N+](=O)[O-])cc1,IC50,Toxoplasma gondii [3],500 µM
same,IC50,Vero [6],1500 µM
same,Reduction,Vero [19],5%
same,Mean number of parasites,Toxoplasma gondii [20],4
O=C(O)CC1S/C(=N\N=C\c2ccccc2[N+](=O)[O-])N(c2ccccc2)C1=O (centres undefined),Reduction,Vero [21],8%
same,Mean number of parasites,Toxoplasma gondii [22],2
CN1C(=O)C(CC(=O)O)S/C1=N\N=C\c1cccc([N+](=O)[O-])c1 (centres undefined),Reduction,Vero [2],11%
same,Mean number of parasites,Toxoplasma gondii [23],2
O=C(O)CC1S/C(=N\N=C\c2cccc([N+](=O)[O-])c2)N(c2ccccc2)C1=O (centres undefined),Reduction,Vero [24],13%
same,Mean number of parasites,Toxoplasma gondii [25],2
CN1C(=O)C(CC(=O)O)S/C1=N\N=C\c1ccccc1[N+](=O)[O-] (centres undefined),IC50,Toxoplasma gondii [3],500 µM
same,Infected cells,Vero [13],15%
same,Mean number of parasites,Toxoplasma gondii [26],3
same,IC50,Vero [6],2000 µM
Nc1ccc(S(=O)(=O)Nc2ncccn2)cc1 [SULFADIAZINE],IC50,Toxoplasma gondii [3],100 µM
same,IC50,Vero [6],90 µM
CC/N=C(/S)N/N=C/c1ccccc1[N+](=O)[O-],IC50,Toxoplasma gondii [3],500 µM
same,Reduction,Vero [14],8%
same,IC50,Vero [6],2000 µM
same,Mean number of parasites,Toxoplasma gondii [15],1
CCN1C(=O)C(CC(=O)O)S/C1=N\N=C\c1ccc([N+](=O)[O-])cc1 (centres undefined),Mean number of parasites,Toxoplasma gondii [27],2
same,IC50,Toxoplasma gondii [3],500 µM
same,IC50,Vero [6],2000 µM
same,Reduction,Vero [11],7%
C/N=C(/S)N/N=C/c1cccc([N+](=O)[O-])c1,IC50,Toxoplasma gondii [3],500 µM
same,Mean number of parasites,Toxoplasma gondii [12],1
same,Infected cells,Vero [13],9%
same,IC50,Vero [6],1500 µM
C/N=C(/S)N/N=C/c1ccc([N+](=O)[O-])cc1,IC50,Toxoplasma gondii [3],3000 µM
same,Reduction,Vero [28],12%
same,Mean number of parasites,Toxoplasma gondii [29],72
same,IC50,Vero [6],10000 µM
NC(=O)NO [HYDROXYUREA],IC50,Toxoplasma gondii [3],100 µM
same,Mean number of parasites,Toxoplasma gondii [30],186
same,IC50,Vero [6],100 µM
same,Reduction,Vero [11],26%
